Experimental data as given in ChEMBL document CHEMBL1124463, “Retinobenzoic acids. 3. Structure-activity relationships of retinoidal azobenzene-4-carboxylic acids and stilbene-4-carboxylic acids” (1989).
Active and inactive are the calls of the source. The rule behind the calls is not given here.

Experiments:
[1] = test system: HL-60; assay: Activity to differentiate HL-60 cells relative to that of retinoic acid; format: functional, Homo sapiens
How it was run: (§1)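 HL-60 cells from suspension culture in RPMI1640 with 5% FCS and antibiotics, 37 °C, 5% CO2. Compounds were dissolved in ethanol at 0.2 mM (stock), with final ethanol below 0.5%, and added to cells seeded at about 8 × 10^4 cells/mL for 4 days. Retinoic acid was run concurrently. Value is the ED50 ratio of retinoic acid to compound, with ED50 taken from NBT-reduction data.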

[2] = test system: HL-60; assay: The ability to induce differentiation of human promyelocytic leukemia HL-60 cell line to mature granulocyte; format: functional; details: read-out: ED50 (the source's name)
How it was run: (§2)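 HL-60 cells in RPMI1640 with 5% FCS, ethanol stocks at 0.2 mM, final ethanol <0.5%, seeded at ~8 × 10^4 cells/mL and exposed 4 days across 5 orders of concentration. Cells were then incubated 20 min at 37 °C with an equal volume of PBS containing 0.2% NBT and 200 ng/mL TPA. Formazan-positive cells were counted (≥200 cells). ED50 from NBT data; ≥3 repeats.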

[3] = test system: HL-60; assay: The ability to induce differentiation of HL-60 cells relative to that of retinoic acid; format: functional, Homo sapiens; how it was run: as §1
[4] = test system: HL-60; assay: The ability to induce differentiation of human promyelocytic leukemia HL-60 cell line to mature granulocyte was determined in a NBT reduction assay; NA means inactive.; format: functional, cell-based; how it was run: as §2
[5] = test system: HL-60; assay: The ability to induce differentiation of human promyelocytic leukemia HL-60 cell line to mature granulocyte was determined in a NBT reduction assay; IA= Inactive at >10e-6; format: functional, cell-based; how it was run: as §2
[6] = test system: HL-60; assay: The ability to induce differentiation of human promyelocytic leukemia HL-60 cell line to mature granulocyte was determined in a NBT reduction assay; Maximum cellular response to compound is less than half of that of retinoic acid.; format: functional; details: read-out: ED50 (the source's name); how it was run: as §2
[7] = test system: HL-60; assay: The ability to induce differentiation of human promyelocytic leukemia HL-60 cell line to mature granulocyte was determined in a NBT reduction assay; IA= Inactive; format: functional, cell-based; how it was run: as §2

Row | Structure (SMILES) | EC50 [2] [nM] | Relative activity [3] | also measured
1 | O=C(O)c1ccc(/C=C/c2ccccc2)cc1 | – | – | ED50 [4]: inactive
2 | CCc1cccc(/N=N/c2ccc(C(=O)O)cc2)c1 | – | <0.1 | ED50 [5]: inactive
3 | CC1(C)CCC(C)(C)c2cc3c(cc21)C=C(c1ccc(C(=O)O)cc1)C3 | – | – | EC50 [6]: 6.6 nM
4 | CC1(C)CCC(C)(C)c2cc(/N=[N+](\[O-])c3ccc(C(=O)O)cc3)ccc21 | 0.25 | 1960 | –
5 | CC1(C)CCC(C)(C)c2cc(/N=N/c3ccc(C(=O)O)cc3)ccc21 | – | 130 | –
6 | C/C(=C\c1ccc(C(=O)O)cc1)c1ccc(C)c(C)c1 | – | – | ED50 [7]: inactive
7 | CC(C)c1ccc(/N=N/c2ccc(C(=O)O)cc2)c(C(C)C)c1 | > 10000 | <0.1 | –
8 | O=C(O)c1ccc(/N=N/c2ccccc2)cc1 | – | – | ED50 [7]: inactive
9 | Cc1cccc(/N=N/c2ccc(C(=O)O)cc2)c1 | – | – | ED50 [7]: inactive
10 | CC(C)(C)c1cccc(C2OC2c2ccc(C(=O)O)cc2)c1 (stereo unspecified) | > 1000 | < 0.01 | –
11 | CCc1ccc(C2(C)OC2c2ccc(C(=O)O)cc2)cc1CC (stereo unspecified) | – | – | ED50 [7]: inactive
12 | CC(C)(C)c1cccc(/C=C/c2ccc(C(=O)O)cc2)c1 | – | 13 | –
13 | CC1(C)CCC(C)(C)c2cc(CCc3ccc(C(=O)O)cc3)ccc21 | 130 | 2.7 | –
14 | CC(C)(C)c1ccc(/C=C/c2ccc(C(=O)O)cc2)cc1 | – | – | ED50 [7]: inactive
15 | CC(C)c1ccc(C(C)C)c(/N=N/c2ccc(C(=O)O)cc2)c1 | – | – | ED50 [7]: inactive
16 | CC(C)c1ccccc1/N=N/c1ccc(C(=O)O)cc1 | – | – | ED50 [7]: inactive
17 | C/C(=C\c1ccc(C(=O)O)cc1)c1ccc(C(C)(C)C)cc1 | – | – | ED50 [7]: inactive

Second part, led by results:

Row | EC50 [2] [nM] | Structure (SMILES) | Relative activity [3] | also measured
18 | 13 | C/C(=C\c1ccc(C(=O)O)cc1)c1ccc(C(C)C)c(C(C)C)c1 | – | Relative activity [1]: 15
19 | 4.3 | CC1(C)CCC(C)(C)c2cc(C3OC3c3ccc(C(=O)O)cc3)ccc21 (stereo unspecified) | 22 | –
20 | 87 | CCc1ccc(/C(C)=C/c2ccc(C(=O)O)cc2)cc1CC | 2.2 | –
21 | 2.3 | CC(C)c1ccc(/N=N/c2ccc(C(=O)O)cc2)cc1C(C)C | 39 | –
22 | 130 | CC1(C)CCC(C)(C)c2cc(C3(C)OC3c3ccc(C(=O)O)cc3)ccc21 (stereo unspecified) | 0.65 | –
23 | 2.4 | CC1=C(/C=C/C(C)=C/C=C/C(C)=C/C(=O)O)C(C)(C)CCC1 [TRETINOIN] | 100 | –
24 | 0.5 | CC1(C)CCC(C)(C)c2cc(/C=C/c3ccc(C(=O)O)cc3)ccc21 | 260 | –
25 | 140 | CC1(C)CCC(C)(C)c2cc(C(=O)C(=O)c3ccc(C(=O)O)cc3)ccc21 | 3.9 | –
26 | 1.3 | CC1(C)CCC(C)(C)c2cc3oc(-c4ccc(C(=O)O)cc4)cc3cc21 | 120 | –
27 | > 1000 | CC(C)(C)c1ccc(C2OC2c2ccc(C(=O)O)cc2)cc1 (stereo unspecified) | < 0.01 | –
28 | 380 | CC(C)c1cccc(/N=N/c2ccc(C(=O)O)cc2)c1 | 0.29 | –
29 | 130 | O=C(O)c1ccc(/N=N/c2cccc(C3CCCCC3)c2)cc1 | 0.68 | –
30 | 400 | CC(C)(C)c1cccc(/N=N/c2ccc(C(=O)O)cc2)c1 | 0.36 | –
31 | 0.2 | CC1(C)CCC(C)(C)c2cc3c(cc21)CC/C3=C\c1ccc(C(=O)O)cc1 | 570 | –
32 | 31 | CC1(C)CCC(C)(C)c2cc(/C(=C/c3ccc(C(=O)O)cc3)C(F)(F)F)ccc21 | 5.7 | –
33 | > 10000 | O=C(O)c1ccc(/N=N/c2cccc(-c3ccccc3)c2)cc1 | <0.1 | –
34 | 210 | CC1(C)CCSc2ccc(/N=N/c3ccc(C(=O)O)cc3)cc21 | 2.1 | –
35 | 220 | CCc1ccc(/N=N/c2ccc(C(=O)O)cc2)cc1CC | 0.53 | –
36 | 2.5 | C/C(=C\c1ccc(C(=O)O)cc1)c1ccc2c(c1)C(C)(C)CCC2(C)C | 90 | –
37 | 410 | CC(C)c1cc(/N=N/c2ccc(C(=O)O)cc2)cc(C(C)C)c1 | 0.22 | –
38 | > 10000 | CC(C)c1ccc(/N=N/c2ccc(C(=O)O)cc2)cc1 | <0.1 | –
39 | 130 | CC1(C)CCOc2ccc(/N=N/c3ccc(C(=O)O)cc3)cc21 | 3.5 | –
